From ChEMBL document CHEMBL3526015, “Metabolism of the c-Fos/activator protein-1 inhibitor T-5224 by multiple human UDP-glucuronosyltransferase isoforms” (Drug Metab Dispos, 2011)
pKi: −log10 of the molar value.

Assays:
Liver microsome [1] = assay: Substrate inhibition of T-5224 hydroxyl O-glucuronide formation in human liver microsomes after 10 to 60 mins by HPLC method
Summary of the method: (§1)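 Pooled liver (0.5 mg protein/mL) or intestinal (0.25 mg protein/mL) microsomes in 50 mM Tris-HCl pH 7.5, 8 mM MgCl2, alamethicin, 2% DMSO. T-5224 at 1–50 μM, 5 min preincubation at 37°C, started with 2 mM UDPGA. Incubated 10 min, or 20 min for intestinal microsomes at 1–5 μM. Acetonitrile stop, glucuronides by HPLC at 290 nm. Triplicates fitted to a substrate-inhibition model.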

[2] = target: T1, UDP-glucuronosyltransferase 1A1 (Homo sapiens, UniProt P22309); assay: Drug metabolism assessed as human UGT1A1-mediated T-5224 hydroxyl O-glucuronide formation at 5 to 50 uM after 60 mins in presence of UDP-glucuronic acid by HPLC method; format: ADME; conditions: recombinant enzyme, 1 h
T1 sequence (P22309 whole entry): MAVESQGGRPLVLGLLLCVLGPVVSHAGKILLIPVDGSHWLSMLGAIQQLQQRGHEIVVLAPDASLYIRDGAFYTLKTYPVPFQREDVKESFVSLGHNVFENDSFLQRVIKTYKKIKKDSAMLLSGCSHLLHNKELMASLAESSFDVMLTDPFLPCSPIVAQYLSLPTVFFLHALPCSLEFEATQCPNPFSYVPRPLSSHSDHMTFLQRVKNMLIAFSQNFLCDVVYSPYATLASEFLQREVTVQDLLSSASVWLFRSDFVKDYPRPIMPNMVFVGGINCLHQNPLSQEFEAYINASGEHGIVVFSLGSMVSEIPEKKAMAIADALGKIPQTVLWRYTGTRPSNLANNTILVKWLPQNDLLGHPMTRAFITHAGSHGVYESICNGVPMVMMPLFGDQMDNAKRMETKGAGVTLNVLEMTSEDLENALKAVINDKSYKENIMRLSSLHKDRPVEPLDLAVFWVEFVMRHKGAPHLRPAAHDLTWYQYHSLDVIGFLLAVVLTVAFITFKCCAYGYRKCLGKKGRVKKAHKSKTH

Cytochrome P450 2B6 = target: T2, Cytochrome P450 2B6 (Homo sapiens, UniProt P20813); assay: Drug metabolism assessed as human CYP2B6-mediated metabolite formation at 2 uM after 30 mins by HPLC method; format: ADME; conditions: recombinant enzyme, 0.5 h
T2 sequence (P20813 whole entry): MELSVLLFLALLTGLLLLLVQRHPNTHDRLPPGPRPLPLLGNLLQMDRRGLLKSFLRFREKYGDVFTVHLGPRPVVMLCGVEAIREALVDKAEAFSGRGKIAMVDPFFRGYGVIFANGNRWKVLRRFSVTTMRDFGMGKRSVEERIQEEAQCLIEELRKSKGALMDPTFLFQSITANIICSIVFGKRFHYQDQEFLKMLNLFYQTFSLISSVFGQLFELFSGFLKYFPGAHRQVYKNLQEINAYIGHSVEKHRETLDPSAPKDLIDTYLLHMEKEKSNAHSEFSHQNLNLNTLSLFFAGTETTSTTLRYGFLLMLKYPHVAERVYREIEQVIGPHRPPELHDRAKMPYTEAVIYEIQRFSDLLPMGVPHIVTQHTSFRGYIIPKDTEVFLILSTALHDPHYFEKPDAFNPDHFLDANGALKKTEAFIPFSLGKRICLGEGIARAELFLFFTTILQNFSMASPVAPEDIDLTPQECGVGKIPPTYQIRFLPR
Summary of the method: (§2)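 Each recombinant human P450 was used at 50 pmol/mL with an NADPH-generating system and 2 μM 14C-T-5224 (0.5% DMSO final). Buffer was 100 mM Tris-HCl pH 7.5, except 100 mM potassium phosphate pH 7.4 for CYP2A6 and CYP2C9*1. Incubation ran 30 min at 37°C and was stopped with acetonitrile/methanol. Radioactive metabolite peaks were detected by C18 HPLC.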

Liver microsome [3] = assay: Drug metabolism in pooled human liver microsomes assessed as T-5224 acyl O-glucuronide formation at 10 uM after 10 mins by HPLC method; format: ADME
Summary of the method: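 T-5224 at 10 μM incubated for 10 min at 37°C with UDPGA (2 mM) in pooled liver (0.5 mg protein/mL) or intestinal (0.25 mg protein/mL) microsomes. Buffer was 50 mM Tris-HCl pH 7.5 with 8 mM MgCl2 and alamethicin, after 5 min preincubation. Stopped with acetonitrile; glucuronides quantified by HPLC at 290 nm.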

[4] = Substrate inhibition of T-5224 acyl O-glucuronide formation in human intestinal microsomes after 10 to 60 mins by HPLC method; parameters: species or system Intestine, Microsome; summary of the method: as §1
[5] = target: T3, UDP-glucuronosyltransferase 1A3 (Homo sapiens, UniProt P35503); assay: Drug metabolism assessed as Vmax/Km ratio for human UGT1A3-mediated T-5224 hydroxyl O-glucuronide formation per mg protein after 10 to 60 mins in presence of UDP-glucuronic acid by HPLC method; format: ADME; conditions: recombinant enzyme
T3 sequence (P35503 whole entry): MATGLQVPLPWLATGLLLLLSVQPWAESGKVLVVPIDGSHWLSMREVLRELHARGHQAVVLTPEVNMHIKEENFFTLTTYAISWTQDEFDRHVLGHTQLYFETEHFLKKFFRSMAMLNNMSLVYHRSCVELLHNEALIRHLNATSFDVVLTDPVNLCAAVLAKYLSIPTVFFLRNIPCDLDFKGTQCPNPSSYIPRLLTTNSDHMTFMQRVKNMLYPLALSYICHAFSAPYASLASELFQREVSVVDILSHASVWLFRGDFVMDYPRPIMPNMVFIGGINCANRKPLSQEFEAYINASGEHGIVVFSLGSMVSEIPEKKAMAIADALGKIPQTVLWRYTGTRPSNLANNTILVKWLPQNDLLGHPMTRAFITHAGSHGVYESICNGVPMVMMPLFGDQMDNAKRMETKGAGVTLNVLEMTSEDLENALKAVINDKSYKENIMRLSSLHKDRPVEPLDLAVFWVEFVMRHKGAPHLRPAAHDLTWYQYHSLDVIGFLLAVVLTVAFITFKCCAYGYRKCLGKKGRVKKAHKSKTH
Summary of the method: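 Kinetics used recombinant UGT1A1, 1A3 or 1A8 (0.1 mg protein/mL) with T-5224 at 1–50 μM, 2 mM UDPGA and 60 min at 37°C, in triplicate. G2/G3 were measured by HPLC at 290 nm and fitted to a substrate-inhibition model (Vmax, Km, Ksi). UGT content was quantified by immunoblot, and kcat = Vmax/E0 was derived from it.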

[6] = Substrate inhibition of T-5224 hydroxyl O-glucuronide formation in human intestinal microsomes after 10 to 60 mins by HPLC method; parameters: species or system Intestine, Microsome; summary of the method: as §1
[7] = Drug metabolism in human intestinal microsomes assessed as T-5224 acyl O-glucuronide formation after 10 to 60 mins by HPLC method; format: ADME, Intestine, Microsome
Summary of the method: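 Pooled liver microsomes (0.5 mg/mL) were incubated 10 min. Pooled intestinal microsomes (0.25 mg/mL) ran 10 min at T-5224 10–50 μM and 20 min at 1–5 μM. Buffer was 50 mM Tris-HCl pH 7.5 with 8 mM MgCl2, alamethicin and 2 mM UDPGA, at 37°C, in triplicate. Glucuronides G2/G3 were read by HPLC at 290 nm and fitted for Vmax/Km.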

[8] = Drug metabolism assessed as human CYP2D6*1-mediated metabolite formation at 2 uM after 30 mins by HPLC method; format: ADME; conditions: 0.5 h; summary of the method: as §2

Q: With `O=C(O)CCc1cc(C(=O)c2ccc(OC3CCCC3)cc2O)ccc1OCc1ccc2c(O)noc2c1` as the compound, how does the pKi (Liver microsome [1]) read?
A: Its pKi is 4.57.

Q: And the Drug metabolism [2]?
A: Its Drug metabolism is “metabolite_detected”.

Q: And the Drug metabolism (Cytochrome P450 2B6)?
A: Its Drug metabolism is “metabolite_not_detected”.

Q: And the Drug metabolism (Liver microsome [3])?
A: The Drug metabolism was “metabolite_detected”.

Q: What about the pKi [4] of the same compound?
A: The pKi was 5.58.

Q: What about the Vmax/Km [5] of the same compound?
A: The Vmax/Km was 47.5 µL/min.

Q: And the pKi [6]?
A: Its pKi is 4.24.

Q: And the Km [7]?
A: The Km was 5.88 µM.

Q: What about the Drug metabolism [8] of the same compound?
A: The Drug metabolism was “metabolite_not_detected”.
